Laboratory results as given in PubChem BioAssay.
Records with an inconclusive call do not appear.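 Rule for the calls, unless noted: active = inhibition over a set limit, the all-compound mean plus 3 SD, in both replicate runs; inconclusive = over that limit in just one replicate run; inactive = at or under that limit in both runs.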

Columns and labels:
[1] = S. cerevisiae growth inhibition in permissive medium (OD615), pilot counter-assay for S. cerevisiae lifespan shortening project, permissive growth control (AID 705;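 active = growth inhibition above 25% in both replicates, a cutoff set 3 SD above the mean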); settings: OD615, 24 h, at 10 µM, active compounds read high
Outline: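 assay system = Saccharomyces cerevisiae strain carrying genetically modified DeaD replicative-lifespan system | medium = SC raffinose/galactose permissive medium | dosing = 10 µM single dose, 0.25% DMSO | schedule = 24 h compound exposure at 30 °C after 4 h pre-growth | measured by = OD at 615 nm | read-out basis = growth inhibition from lowered OD615 after 24 h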

[2] = S. cerevisiae growth inhibition in restrictive medium, OD615, pilot screen, restrictive growth control, yeast lifespan reduction project (AID 706;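 active = growth inhibition above a set limit, 3 SD over mean compound inhibition, in both replicates, cut at about 43% in these data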;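 note: modified DeaD lifespan yeast strain shifted to restrictive glucose medium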); settings: OD615, 48 h, at 10 µM, active compounds read high
Outline: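 Buffer or medium: CSMM-D glucose medium. Material: genetically modified Saccharomyces cerevisiae, DeaD replicative lifespan assay strain. Times: 48 h compound exposure at 30 °C. Measured by: optical density at 615 nm.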

[3] = doxorubicin toxicity protection in MRP-1 cells – H69AR cells, CellTiter-Glo, duplicate, MRP-1 activator project, pilot screen (AID 807;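 active = viability increase at or above a cutoff of the median across tested compounds plus 3 SD, cut at about 8.5% in these data, passing the limit was not always enough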;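 note: compound pretreatment 18-22 h then 72 h combined with doxorubicin; 0% = doxorubicin alone and 100% = vehicle without doxorubicin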); settings: H69AR viability with doxorubicin, CellTiter-Glo luminescence; at 10 µM; active compounds read high
[4] = viability of HCT116 without oncogenic beta-catenin – human colon tumor cells, pilot screen (AID 823;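 active = cell viability at or below a set limit in both duplicate runs, the limit being the all-compound median minus 4 SD, cut at about 23% in these data, passing the limit was not always enough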;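 note: 0% = wells killed by 20 µM Hyamine and 100% = untreated DMSO cell wells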); settings: HCT116 beta-catenin knockout viability, CellTiter-Glo, 60 h; at 10 µM; active compounds read low
[5] = viability of PTEN-null HCT116 cells – cell-based, HCT116 clonal line, CellTiter-Glo, pilot screen (AID 824;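 active = viability at or below 27.92% in each of two runs, the all-compound median minus 4 SD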;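 note: 0% = 20 µM Hyamine control and 100% = vehicle cell control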); settings: HCT116 PTEN-deleted viability, 60 h, at 10 µM, active compounds read low
[6] = RAM pathway blockade in budding yeast – dse1pr::URA3 reporter, 5-FOA selection, pilot screen (AID 869);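 note: 0% = DMSO wells with no growth and 100% = 10 µM 1-NA-PP1 with full growth; RAM network block rescues cells from 5-FOA so hits raise OD615 growth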; settings: S. cerevisiae dse1pr::URA3 5-FOA growth, OD615, 2 d; at 10 µM; active compounds read high; strain carries analog-sensitive mutant Cbk1 kinase
[7] = RAM signaling pathway blockade in yeast – S. cerevisiae, Pdr1DBD-CYC8 efflux-inhibited sensitized strain, primary screen (AID 1298;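 active = RAM network inhibition above 8.4% in each of two replicates, 3 SD over the compound average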;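 note: 0% = DMSO untreated cells without growth and 100% = 10 µM 1-NA-PP1 full growth; higher means more yeast growth rescued from 5-FOA killing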); settings: S. cerevisiae cbk1-as DSE1-URA3 strain, 5-FOA growth OD615, 2 d; at 50 µM; active compounds read high

CNC(=O)c1c(NC(=O)c2ccc(S(=O)(=O)N3CCOCC3)cc2)sc2c1CCC2
inactive: growth inhibition [1] -0.09% | growth inhibition [2] -0.055% | viability increase [3] -0.97% | viability [4] 95.9% | viability [5] 91.8% | inhibition [6] 0.78% | RAM network inhibition [7] 4.58%

Cn1c(=O)c2c(nc(-n3ccnc3)n2Cc2ccc(Cl)cc2Cl)n(C)c1=O
inactive: growth inhibition [1] -10.2% | growth inhibition [2] -2.64% | viability increase [3] -4.31% | viability [4] 89.2% | viability [5] 80.4% | inhibition [6] 1.17% | RAM network inhibition [7] 5.62%

COC(=O)c1ccc(-c2nc(-c3cccs3)no2)cc1
inactive: growth inhibition [1] 11.1% | growth inhibition [2] 10.5% | viability increase [3] -5.21% | viability [4] 84.1% | viability [5] 76.7% | inhibition [6] 2.32% | RAM network inhibition [7] 0.79%

Cc1ccc(C)c(S(=O)(=O)NC(CC(C)C)C(=O)O)c1 (configuration not stated)
inactive: growth inhibition [1] -9.28% | growth inhibition [2] -29.3% | viability increase [3] -1.32% | viability [4] 105% | viability [5] 102% | inhibition [6] 1.69% | RAM network inhibition [7] 2.5%

CCN(CC)c1ccc(NC(=O)C2CC3CCC2C3)cc1 (configuration not stated)
inactive: growth inhibition [1] -9.15% | growth inhibition [2] -4.45% | viability increase [3] 1.44% | viability [4] 69.6% | viability [5] 80.6% | inhibition [6] 1.14% | RAM network inhibition [7] 6.6%

Cc1ccccc1Cn1c(=O)[nH]c2ccccc21
inactive: growth inhibition [1] -1.87% | growth inhibition [2] 4.58% | viability increase [3] 0.06% | viability [4] 96.5% | viability [5] 88.5% | inhibition [6] 1.9% | RAM network inhibition [7] 4.55%

Cc1cc(C)c(S(=O)(=O)N2CCN(C)CC2)c(C)c1
inactive: growth inhibition [1] -9.57% | growth inhibition [2] -13.9% | viability increase [3] 1.1% | viability [4] 101% | viability [5] 101% | inhibition [6] 0.885% | RAM network inhibition [7] 1.78%

CC1CCN(c2ncnc3c2cnn3-c2ccccc2)CC1
inactive: growth inhibition [1] 7.81% | growth inhibition [2] 10.9% | viability increase [3] 4.17% | viability [4] 77.8% | viability [5] 87.3% | inhibition [6] 0.495% | RAM network inhibition [7] -1.46%

CN1CCN(CCNC(=O)c2cc3c(=O)n(C)c4ccccc4c3n2C)CC1
inactive: growth inhibition [1] -12.9% | growth inhibition [2] -20% | viability increase [3] -4.6% | viability [4] 82.3% | viability [5] 81.3% | inhibition [6] 0.755% | RAM network inhibition [7] 1.04%

CCOC(=O)Cc1csc(NC(=O)c2c(-c3ccccc3)noc2C)n1
inactive: growth inhibition [1] -10.4% | growth inhibition [2] -8.59% | viability increase [3] 4.11% | viability [4] 99.4% | viability [5] 101% | inhibition [6] -0.185% | RAM network inhibition [7] 1.54%

Cc1oc(-c2ccc(Cl)cc2)nc1CN1CCCC(C(=O)NCCCN2CCCC2=O)C1 (configuration not stated)
inactive: growth inhibition [1] -14.7% | growth inhibition [2] -21.4% | viability increase [3] -0.61% | viability [4] 63.8% | viability [5] 78.7% | inhibition [6] 1.73% | RAM network inhibition [7] 0.96%

O=C(CN1CCOc2ccccc21)NC1CCCCCCC1
inactive: growth inhibition [1] -14.2% | growth inhibition [2] 21.8% | viability increase [3] -5.54% | viability [4] 75.5% | viability [5] 78.2% | inhibition [6] 1.38% | RAM network inhibition [7] 0.83%

Cc1nnc(NC(=O)CSc2cn(Cc3ccccc3)c3ccccc23)s1
inactive: growth inhibition [1] -8.99% | growth inhibition [2] -0.275% | viability increase [3] -2.83% | viability [4] 82.2% | viability [5] 81.2% | inhibition [6] 2.86% | RAM network inhibition [7] 2.77%

COC(=O)c1c(C(=O)OC)c2n(c1C)Cc1ccccc1C2
inactive: growth inhibition [1] -4.47% | growth inhibition [2] -1.14% | viability increase [3] -1.39% | viability [4] 86.6% | viability [5] 90.2% | inhibition [6] 1.85% | RAM network inhibition [7] 1.43%

CC1CCCCN1CCCNC(=O)C1CCN(c2nc3ccccc3o2)CC1 (configuration not stated)
inactive: growth inhibition [1] -2.48% | growth inhibition [2] -4.11% | viability increase [3] -0.83% | viability [4] 99.9% | viability [5] 97.8% | inhibition [6] 0.5% | RAM network inhibition [7] 3.1%

O=C(COC(=O)c1ccco1)Nc1ccc(Br)cc1
inactive: growth inhibition [1] -15.4% | growth inhibition [2] -14.3% | viability increase [3] -1.81% | viability [4] 93.5% | viability [5] 99.3% | inhibition [6] 1.45% | RAM network inhibition [7] 2.21%

O=C(Cn1nc(-c2ccc(Cl)cc2)ccc1=O)NCCN1CCOCC1
inactive: growth inhibition [1] -3.21% | growth inhibition [2] -12.3% | viability increase [3] -1.27% | viability [4] 100% | viability [5] 100% | inhibition [6] 0.355% | RAM network inhibition [7] 7.69%

CC(C)c1cc(C(=O)Nc2ccc3c(c2)OCO3)no1
inactive: growth inhibition [1] -13.7% | growth inhibition [2] 4.26% | viability increase [3] -4.63% | viability [4] 94.2% | viability [5] 92.8% | inhibition [6] 1.88% | RAM network inhibition [7] 3.88%

Cn1c(=O)c2c(SCc3cccnc3)nc(CC(C)(C)C)nc2n(C)c1=O
inactive: growth inhibition [1] 0.2% | growth inhibition [2] -12% | viability increase [3] -6.27% | viability [4] 87.2% | viability [5] 80.9% | inhibition [6] 0.1% | RAM network inhibition [7] 3.24%

Cc1c(NC(=O)c2ccc3c(c2)OCO3)c(=O)n(-c2ccccc2)n1C
inactive: growth inhibition [1] -8.08% | growth inhibition [2] -23.4% | viability increase [3] -0.33% | viability [4] 104% | viability [5] 101% | inhibition [6] 0.345% | RAM network inhibition [7] 2.71%

COc1cc(NC(=O)Cn2ncc3c2-c2ccccc2OC3)cc(OC)c1OC
inactive: growth inhibition [1] -6.13% | growth inhibition [2] 6.98% | viability increase [3] -3.04% | viability [4] 86.6% | viability [5] 83.5% | inhibition [6] 2.05% | RAM network inhibition [7] 2.19%

Cc1cc(CN2C(=O)c3ccccc3C2=O)cc(N2CCOCC2)c1
inactive: growth inhibition [1] -9.23% | growth inhibition [2] -10.3% | viability increase [3] -2.19% | viability [4] 95% | viability [5] 87.7% | inhibition [6] 0.76% | RAM network inhibition [7] 1.4%

CSc1nc(C)cc(SCCO)n1
inactive: growth inhibition [1] -3.2% | growth inhibition [2] 8.15% | viability increase [3] -1.79% | viability [4] 105% | viability [5] 102% | inhibition [6] 0.695% | RAM network inhibition [7] 0.46%

O=C(O)CCC(=O)c1ccc2c(c1)OCCO2
inactive: growth inhibition [1] -6.04% | growth inhibition [2] 8.29% | viability increase [3] -1.32% | viability [4] 101% | viability [5] 103% | inhibition [6] 1.79% | RAM network inhibition [7] -1.36%

c1ccc(N2CCOCC2)c(Nc2nc3ccccc3n3cnnc23)c1
inactive: growth inhibition [1] -8.77% | growth inhibition [2] -1.25% | viability increase [3] -2.57% | viability [4] 66.3% | viability [5] 49.1% | inhibition [6] 1.02% | RAM network inhibition [7] 9.05%

CCc1nnc(NC(=O)CSc2nc3c(c(=O)n2CC)SC(C)C3)s1 (configuration not stated)
inactive: growth inhibition [1] 3.12% | growth inhibition [2] -4.29% | viability increase [3] -0.18% | viability [4] 99.2% | viability [5] 93.1% | inhibition [6] 3.99% | RAM network inhibition [7] 6.11%

CCOc1ccc(C2CC(c3ccc(F)cc3)n3ncnc3N2)cc1 (configuration not stated)
inactive: growth inhibition [1] 4.61% | growth inhibition [2] -1.42% | viability increase [3] -0.13% | viability [4] 100% | viability [5] 91.1% | inhibition [6] 2.65% | RAM network inhibition [7] -0.36%

COc1ccc(NC(=O)Nc2cccc(C)n2)cc1
inactive: growth inhibition [1] 6.65% | growth inhibition [2] 21.5% | viability increase [3] -1.44% | viability [4] 100% | viability [5] 88.4% | inhibition [6] 0.5% | RAM network inhibition [7] 3.92%

COCCCNC(=O)c1ccccc1Oc1ccccc1
inactive: growth inhibition [1] -8.28% | growth inhibition [2] -2.05% | viability increase [3] -1.39% | viability [4] 96.3% | viability [5] 97% | inhibition [6] 1.46% | RAM network inhibition [7] 1.58%

Cc1c(NC(=O)C2CC=CCC2C(=O)O)c(=O)n(-c2ccccc2)n1C (configuration not stated)
inactive: growth inhibition [1] -5.59% | growth inhibition [2] -6.86% | viability increase [3] -0.87% | viability [4] 101% | viability [5] 94.3% | inhibition [6] 1.54% | RAM network inhibition [7] 1.99%

COCCn1c(SCC(=O)Nc2cc(Cl)ccc2OC)nc2c(c1=O)SC(C)C2 (configuration not stated)
inactive: growth inhibition [1] 1.23% | growth inhibition [2] 0.95% | viability increase [3] -6.28% | viability [4] 83.3% | viability [5] 78% | inhibition [6] 2.55% | RAM network inhibition [7] -0.36%

Cc1ccccc1N(CC(=O)NCCSCc1ccco1)S(C)(=O)=O
inactive: growth inhibition [1] -4.43% | growth inhibition [2] -7.72% | viability increase [3] -3.94% | viability [4] 93.1% | viability [5] 95.5% | inhibition [6] -0.58% | RAM network inhibition [7] 7.43%

CCC/C(O)=C1\C(=O)CC(C)(C)CC1=NCCO
inactive: growth inhibition [1] 1.41% | growth inhibition [2] 11.1% | viability increase [3] -0.35% | viability [4] 91.9% | viability [5] 98.6% | inhibition [6] 2.65% | RAM network inhibition [7] 3.31%

Cc1cccc(CSc2nnc(-c3ccccn3)n2N)c1
inactive: growth inhibition [1] -6.39% | growth inhibition [2] 14.2% | viability increase [3] -2.01% | viability [4] 103% | viability [5] 94.4% | inhibition [6] 0.655% | RAM network inhibition [7] 0.89%

Cc1cccc(-n2ncc3c(N4CCC(C)CC4)ncnc32)c1
inactive: growth inhibition [1] -5.82% | growth inhibition [2] 10.6% | viability increase [3] 4.21% | viability [4] 81.4% | viability [5] 82.9% | inhibition [6] -0.31% | RAM network inhibition [7] 1.32%

CCOCCn1c(COc2ccccc2)nc2ccccc21
inactive: growth inhibition [1] -6.72% | growth inhibition [2] 1.93% | viability increase [3] -2.53% | viability [4] 83.8% | viability [5] 81.9% | inhibition [6] 1.88% | RAM network inhibition [7] 6.89%
